The test system of data set [1] is Salmonella typhimurium. The data set can be described thus: Antibacterial activity against 1 MOI Salmonella enterica subsp. enterica serovar Typhimurium infected in mouse J774A1 cells assessed as reduction in bacterial growth at 100 uM after 24 hrs. In kind it is functional, J774.A1. Set-up: scale not given: the % may be the effect or the level left. An outline of the steps:
(§1)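 J774A.1 cells or thioglycolate-elicited BALB/c peritoneal macrophages seeded at 200,000/well, overnight 37°C 5% CO2; infected with GFP strain SDT1416, 1 h invasion, washed, 1 h in DMEM with 15 μg/ml gentamicin. Then fresh DMEM plus 15 μg/ml gentamicin with or without peptide (DMSO vehicle) for 24 h at 37°C; macrophages lysed with 1% Triton X-100, plated on LB agar for CFU.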

Data set [2] deals with J774.A1. Briefly: Drug uptake in mouse J774A1 cells at 1 uM after 4 hrs by confocal laser microscopy. In kind it is ADME, cell-based. The following applies: j774.a1, 4 h. A digest of the protocol: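 Cells were seeded at 200,000 per chamber-slide well and left to adhere overnight at 37°C. They were then exposed in DMEM to peptide carrying an N-terminal rhodamine label, at 37°C or, where stated, 4°C. Cells were washed three times in PBS, fixed in 4% paraformaldehyde for 30 min, and mounted in antifade. Optical slices near the cell centre were imaged by confocal laser microscopy.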

In data set [3] the test system is Salmonella typhimurium. Briefly: Antibacterial activity against 10 MOI Salmonella enterica subsp. enterica serovar Typhimurium G785 transfected with SOS-inducible beta-galactosidase reporter infected in mouse J774A1 cells assessed as bacterial number at 100 uM after 24 hrs postinfection. In kind it is functional, J774.A1. A digest of the protocol: (§2)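 J774A.1 cells infected at MOI 10 with sulA promoter-lacZ reporter strain G785 using the gentamicin-protection protocol, treated with peptide (DMSO vehicle controls) plus 15 μg/ml gentamicin for 4 or 24 h. Released bacteria were plated for colony counts in parallel, and were incubated with 33 μM C12FDG (with 0.2 mM EDTA) in LB for 2 h at 37°C. Flow cytometry gave % fluorescein-positive among LPS-antibody-positive particles; Wilcoxon exact test.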

For data set [4], the system named is J774.A1. The data set can be described thus: Drug uptake in mouse J774A1 cells assessed as dimer to monomer peptide ratio at 50 uM after 5 hrs at 4 degC by HPLC analysis. The following applies: j774.a1, 5 h. It is filed as ADME, cell-based. An outline of the steps:
(§3)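 J774A.1 cells were incubated with unlabeled peptide for 5 or 24 h at 37°C or 4°C, washed in ice-cold PBS and lysed with NP-40 buffer. Lysates were run on reverse-phase HPLC with an acetonitrile/0.1% TFA gradient and A280 fractions. Monomer (~17.5 min) and dimer (~17.75 min) peak areas were compared against a standard curve. Intracellular mM was calculated using 300,000 cells and 1 pl/cell, with concentration expressed as monomer mass.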

Data set [5] is described as follows: Cytotoxicity against mouse J774A1 cells assessed as live cells at 50 uM by calcein AM assay. The conditions noted are these: read-out: Activity. It is filed as cell-based, J774.A1. An outline of the steps: (§4)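 Cells seeded at 300,000/well and allowed to adhere, then given fresh DMEM with or without peptide for 24 h. Cells trypsinized, stained with a mammalian Live/Dead viability/cytotoxicity kit and analyzed by flow cytometry. Wilcoxon exact test.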

The test system of data set [6] is Salmonella typhimurium. The data set can be described thus: Antibacterial activity against 1 MOI Salmonella enterica subsp. enterica serovar Typhimurium infected in mouse peritoneal macrophages assessed as reduction in bacterial growth at 150 uM after 24 hrs relative to DMSO control. It is filed as functional. Also on record: scale not given: the % may be the effect or the level left. A digest of the protocol:
as §1

Data set [7] in a line: Cytotoxicity against mouse peritoneal macrophages assessed as metabolic activity upto 100 uM after 24 hrs by MTT assay. It is filed as ADME, cell-based. The conditions noted are these: peritoneal macrophage cell. An outline of the steps:
(§5)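 Cells seeded at 40,000/well in 96-well plates, overnight 37°C 5% CO2, then treated 24 h in fresh DMEM. MTT (4 mg/ml stock in PBS) added for up to 3 h. Formazan solubilized overnight at 37°C in SDS/dimethylformamide/acid lysis buffer, OD read at 575 nm. Paired t tests.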

In data set [8] the test system is Salmonella typhimurium. The data set can be described thus: Antibacterial activity against 1 MOI Salmonella enterica subsp. enterica serovar Typhimurium infected in mouse peritoneal macrophages assessed as reduction in bacterial growth after 24 hrs. It is filed as functional, organism-based. A digest of the protocol: as §1
The subject of data set [9] is Salmonella typhimurium. Briefly: Antibacterial activity against 10 MOI Salmonella enterica subsp. enterica serovar Typhimurium G785 transfected with SOS-inducible beta-galactosidase reporter infected in mouse J774A1 cells assessed as SOS induction at 50 uM after 4 hrs postinfection. In kind it is functional, J774.A1. An outline of the steps:
as §2

Data set [10] concerns Salmonella typhimurium. The data set can be described thus: Antibacterial activity against 10 MOI Salmonella enterica subsp. enterica serovar Typhimurium G785 transfected with SOS-inducible beta-galactosidase reporter infected in mouse J774A1 cells assessed as bacterial number at 100 uM after 4 hrs postinfection. It is filed as functional, J774.A1. A digest of the protocol:
as §2

Data set [11] can be described thus: Cytotoxicity against mouse peritoneal macrophages assessed as increase in metabolic activity at 150 uM after 24 hrs by MTT assay. It is filed as ADME, cell-based. The following applies: peritoneal macrophage cell. A digest of the protocol: as §5
For orientation: Tetrazolium dyes change colour on reduction, which living cells bring about.

Data set [12] concerns Salmonella typhimurium. Briefly: Antibacterial activity against 10 MOI Salmonella enterica subsp. enterica serovar Typhimurium G785 transfected with SOS-inducible beta-galactosidase reporter infected in mouse J774A1 cells assessed as SOS induction at 100 uM after 4 hrs postinfection. In kind it is functional, J774.A1. A digest of the protocol:
as §2

Data set [13] deals with Salmonella typhimurium. Briefly: Antibacterial activity against 10 MOI Salmonella enterica subsp. enterica serovar Typhimurium G785 transfected with SOS-inducible beta-galactosidase reporter infected in mouse J774A1 cells assessed as SOS induction at 50 uM after 24 hrs postinfection. In kind it is functional, J774.A1. An outline of the steps: as §2
Data set [14] has as its system J774.A1. Briefly: Drug uptake in mouse J774A.1 cells assessed as total peptide concentration at 50 uM after 24 hrs at 4 degC by HPLC analysis. The conditions noted are these: J774A.1, 24 h.
Data set [15] can be described thus: Cytotoxicity against mouse peritoneal macrophages assessed as dead cells at 50 uM by propidium iodide assay. It is filed as cell-based. The following applies: peritoneal macrophage cell. A digest of the protocol: as §4
Data set [16] is described as follows: Drug uptake in mouse peritoneal macrophages assessed as total peptide concentration at 50 uM after 24 hrs at 37 degC by HPLC analysis. The following applies: peritoneal macrophage cell. It is filed as ADME, cell-based. A digest of the protocol: (§6)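 Macrophages were elicited in 8–12-week-old female BALB/c mice with 4% thioglycolate i.p. and harvested by lavage 4 days later. Cells were seeded at 300,000 per well for 24 h, then given unlabeled peptide in DMEM for 24 h at 37°C. Lysates were run on reverse-phase HPLC at A280. Monomer (17.5 min) and dimer (17.75 min) peak areas were compared with a standard curve. Concentration assumed 1 pl per cell; values are means of three determinations.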

Data set [17] concerns J774.A1. Briefly: Drug uptake in mouse J774A1 cells assessed as dimer to monomer peptide ratio at 50 uM after 5 hrs at 37 degC by HPLC analysis. The following applies: j774.a1, 5 h. In kind it is ADME, cell-based. An outline of the steps:
as §3

The nature of data set [18]: Cytotoxicity against mouse J774A1 cells assessed as live cells at 100 uM by calcein AM assay. In kind it is cell-based, J774.A1. The conditions noted are these: read-out: Activity. An outline of the steps:
as §4

Data set [19] can be described thus: Cytotoxicity against mouse J774A1 cells assessed as reduction in metabolic activity at 100 uM after 24 hrs by MTT assay. In kind it is ADME, cell-based, J774.A1. The conditions noted are these: read-out: INH. A digest of the protocol:
as §5

The nature of data set [20]: Cytotoxicity against mouse peritoneal macrophages assessed as live cells at 100 uM by calcein AM assay. In kind it is cell-based, Peritoneal macrophage cell. The following applies: read-out: Activity. An outline of the steps: as §4
Data set [21] in a line: Drug uptake in mouse peritoneal macrophages assessed as dimer to monomer peptide ratio at 150 uM after 24 hrs at 37 degC by HPLC analysis. It is filed as ADME, cell-based. The conditions noted are these: peritoneal macrophage cell. An outline of the steps:
as §6

Data set [22] concerns Salmonella typhimurium. Briefly: Antibacterial activity against 1 MOI Salmonella enterica subsp. enterica serovar Typhimurium infected in mouse J774A1 cells assessed as reduction in bacterial growth at 50 uM after 24 hrs. Also on record: scale not given: the % may be the effect or the level left. In kind it is functional, J774.A1. A digest of the protocol: as §1
In data set [23] the test system is Salmonella typhimurium. The data set can be described thus: Antibacterial activity against 10 MOI Salmonella enterica subsp. enterica serovar Typhimurium G785 transfected with SOS-inducible beta-galactosidase reporter infected in mouse J774A1 cells assessed as bacterial number at 150 uM after 4 hrs postinfection. It is filed as functional, J774.A1. An outline of the steps: as §2

SMILES strings stand for the structures.

Turning to `N=C(N)NCCC[C@@H](NC(=O)[C@@H](CS)NC(=O)[C@@H](Cc1ccc(O)cc1)NC(=O)[C@@H](Cc1c[nH]c2ccccc12)NC(=O)[C@@H](CCCNC(=N)N)NC(=O)[C@H](N)Cc1c[nH]c2ccccc12)C(=O)O`, the Activity in the data set on Salmonella typhimurium [1] was 85.1%; with Salmonella typhimurium [3], 2.8%; with Salmonella typhimurium [6], 83%; in [7], “Non-toxic”; in the data set on Salmonella typhimurium [8], “Dose-dependent effect”; in the data set with Salmonella typhimurium [9] it was 0.3%. Besides, the Activity amounted to 19% with Salmonella typhimurium [10]; 18% in [11]; 1.3% in the data set with Salmonella typhimurium [12]; 0.4% in the data set on Salmonella typhimurium [13]; 3.2% in data set [15]; 68.5% in the data set with Salmonella typhimurium [22]. In addition, in the data set on Salmonella typhimurium [23], the Activity was 3%. Besides, the Drug uptake entry was “Active” with J774.A1 [2], 10.1 mM in the data set on J774.A1 [14] and 2.5 mM in [16]. Besides, the Ratio in the data set on J774.A1 [4] stood at 2.3; in the data set on J774.A1 [17] it was 2.1; in data set [21] it was 11.4. In addition, the viability at 50 µM in [5] was 93%. The figures for the viability at 100 µM in data set [18] and in [20] were 58.9% and 94.4%, respectively. Besides, the cytotoxicity at 24 h, 100 µM in data set [19] turned out to be 17.3%.

The values above are taken from ChEMBL document CHEMBL1255440, “An antimicrobial peptide that targets DNA repair intermediates in vitro inhibits Salmonella growth within murine macrophages” (Antimicrob Agents Chemother, 2010).
